Experimental data reported in the RNAGym collection of RNA variant scans (doi:10.1126/science.aae0568).
This sample holds only a part of the variants without activity.

B1: tRNA (parent)
chain: GUUCCGUUGGCGUAAUGGUAACGCGUCUCCCUCCUAAGGAGAAGACUGCGGGUUCGAGUCCCGUACGGAACG

Variants of: B1
Assay: yeast fitness relative to wild type (ratio to wild type); higher = fitter; tRNA-Arg(CCU), competitive growth, 37 C, YPD
In short: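 Variants of the tRNA-Arg(CCU) gene were chemically synthesised with a 3% per-site mutation rate across 69 sites and placed at the native genomic locus in Saccharomyces cerevisiae. Six parallel replicates of the pooled strains were competed in YPD at 37°C for 24 hours, and gene amplicons from the start and end populations were read by 100-nucleotide paired-end sequencing. Darwinian fitness relative to wild type was derived from changes in genotype frequencies. Genotypes required ≥ 100 starting reads, and estimates < 0.5 were set to 0.5.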

**Q.** With GUUCUGUUGGCGUAAUGGUAACGCGUCUCCCUCCUAAGGAGAAGACUGCGAGUUCGAGUCCCGUCCGGAACG [C5U G51A A65C] as the variant, how does the yeast fitness read?
**A.** ≤ 0.5

**Q.** Which yeast fitness does the source give for GUUCUGUUGGCGUAAUGGUAACGCGUCUCCCUCCUAAGGAGAAGACUGCGCGUUCGCGUCCCGUACGGAACG [C5U G51C A57C] here?
**A.** ≤ 0.5

**Q.** For GUUCUGUUGGCGUAAUGGUAACGCGUCUCCCUCCUAAGGAGAAGACUGCGCGUUCCAGUCCCGUACGGAACG [C5U G51C G56C], which yeast fitness is on record?
**A.** ≤ 0.5

**Q.** With GUUCUGUUGGCGUAAUGGUAACGCGUCUCCCUCCUAAGGAGAAGACUGCGCGUUCCAGUCCCGUACGGUACG [C5U G51C G56C A69U] as the variant, how does the yeast fitness read?
**A.** ≤ 0.5

**Q.** Which yeast fitness does the source give for GUUCUGUUGGCGUAAUGGUAACGCGUCUCCCUCCUAAGGAGAAGACUGCGCGCUCGAGUCCCGUACGGAACG [C5U G51C U53C] here?
**A.** ≤ 0.5

**Q.** With GUUCUGUUGGCGUAAUGGUAACGCGUCUCCCUCCUAAGGAGAAGACUGCGCGCUCGAGUCCCGUACGGGACG [C5U G51C U53C A69G] as the variant, how does the yeast fitness read?
**A.** ≤ 0.5

**Q.** For GUUCUGUUGGCGUAAUGGUAACGCGUCUCCCUCCUAAGGAGAAGACUGCGGAUUCGAGUCCCGUGCGGAACG [C5U G52A A65G], which yeast fitness is on record?
**A.** 0.598

**Q.** Which yeast fitness does the source give for GUUCUGUUGGCGUAAUGGUAACGCGUCUCCCUCCUAAGGAGAAGACUGCGGAUUCGAGUCCCGUUCGGAACG [C5U G52A A65U] here?
**A.** ≤ 0.5

**Q.** With GUUCUGUUGGCGUAAUGGUAACGCGUCUCCCUCCUAAGGAGAAGACUGCGGCUUCGAGUCCCGUACGGAACG [C5U G52C] as the variant, how does the yeast fitness read?
**A.** 0.622

**Q.** For GUUCUGUUGGCGUAAUGGUAACGCGUCUCCCUCCUAAGGAGAAGACUGCGGGUUCAAGUCCCGUACGGAACG [C5U G56A], which yeast fitness is on record?
**A.** 0.937

**Q.** With GUUCUGUUGGCGUAAUGGUAACGCGUCUCCCUCCUAAGGAGAAGACUGCGGGUUCAAGUCCCGUGUGGAACG [C5U G56A A65G C66U] as the variant, how does the yeast fitness read?
**A.** 0.671

**Q.** With GUUCUGUUGGCGUAAUGGUAACGCGUCUCCCUCCUAAGGAGAAGACUGCGGGUUCAAGUCCCGUACGCUACG [C5U G56A G68C A69U] as the variant, how does the yeast fitness read?
**A.** ≤ 0.5

**Q.** With GUUCUGUUGGCGUAAUGGUAACGCGUCUCCCUCCUAAGGAGAAGACUGCGGGUUCAAGGCCCGUACGGAACG [C5U G56A U59G] as the variant, how does the yeast fitness read?
**A.** 0.516

**Q.** With GUUCUGUUGGCGUAAUGGUAACGCGUCUCCCUCCUAAGGAGAAGACUGCGGGUUCCAGUCCCGUACGGAACG [C5U G56C] as the variant, how does the yeast fitness read?
**A.** 0.651

**Q.** With GUUCUGUUGGCGUAAUGGUAACGCGUCUCCCUCCUAAGGAGAAGACUGCGGGUUCCUGUCCCGUACGGAACG [C5U G56C A57U] as the variant, how does the yeast fitness read?
**A.** ≤ 0.5

**Q.** For GUUCUGUUGGCGUAAUGGUAACGCGUCUCCCUCCUAAGGAGAAGACUGCGGGUUCCAGUCCCGUGCGGAACG [C5U G56C A65G], which yeast fitness is on record?
**A.** 0.536

**Q.** For GUUCUGUUGGCGUAAUGGUAACGCGUCUCCCUCCUAAGGAGAAGACUGCGGGUUCCAGUCCCGUUCGGAGCG [C5U G56C A65U A70G], which yeast fitness is on record?
**A.** ≤ 0.5

**Q.** With GUUCUGUUGGCGUAAUGGUAACGCGUCUCCCUCCUAAGGAGAAGACUGCGGGUUCGAAUCCCGUACGGAACG [C5U G58A] as the variant, how does the yeast fitness read?
**A.** 0.88

**Q.** With GUUCUGUUGGCGUAAUGGUAACGCGUCUCCCUCCUAAGGAGAAGACUGCGGGUUCGACUCCCGUACGGAACG [C5U G58C] as the variant, how does the yeast fitness read?
**A.** 1

**Q.** Which yeast fitness does the source give for GUUCUGUUGGCGUAAUGGUAACGCGUCUCCCUCCUAAGGAGAAGACUGCGGGUUCGACUCCCGUAGGGAACG [C5U G58C C66G] here?
**A.** ≤ 0.5

**Q.** With GUUCUGUUGGCGUAAUGGUAACGCGUCUCCCUCCUAAGGAGAAGACUGCGGGUUCGACUCCCGUACGAAACG [C5U G58C G68A] as the variant, how does the yeast fitness read?
**A.** 0.513

**Q.** For GUUCUGUUGGCGUAAUGGUAACGCGUCUCCCUCCUAAGGAGAAGACUGCGGGUUCGACCCCCGUACGGAACG [C5U G58C U59C], which yeast fitness is on record?
**A.** 0.675

**Q.** Which yeast fitness does the source give for GUUCUGUUGGCGUAAUGGUAACGCGUCUCCCUCCUAAGGAGAAGACUGCGGGUUCGAGUCCCAUACGGAACG [C5U G63A] here?
**A.** 0.828

**Q.** With GUUCUGUUGGCGUAAUGGUAACGCGUCUCCCUCCUAAGGAGAAGACUGCGGGUUCGAGUCCCCUACGGAACG [C5U G63C] as the variant, how does the yeast fitness read?
**A.** 0.664

**Q.** Which yeast fitness does the source give for GUUCUGUUGGCGUAAUGGUAACGCGUCUCCCUCCUAAGGAGAAGACUGCGGGUUCGAGUCCCGUACAGAACG [C5U G67A] here?
**A.** 0.923

**Q.** For GUUCUGUUGGCGUAAUGGUAACGCGUCUCCCUCCUAAGGAGAAGACUGCGGGUUCGAGUCCCGUACAGUACG [C5U G67A A69U], which yeast fitness is on record?
**A.** ≤ 0.5

**Q.** Which yeast fitness does the source give for GUUCUGUUGGCGUAAUGGUAACGCGUCUCCCUCCUAAGGAGAAGACUGCGGGUUCGAGUCCCGUACCGAACG [C5U G67C] here?
**A.** 0.913

**Q.** With GUUCUGUUGGCGUAAUGGUAACGCGUCUCCCUCCUAAGGAGAAGACUGCGGGUUCGAGUCCCGUACUGAACG [C5U G67U] as the variant, how does the yeast fitness read?
**A.** 0.735

**Q.** With GUUCUGUUGGCGUAAUGGUAACGCGUCUCCCUCCUAAGGAGAAGACUGCGGGUUCGAGUCCCGUACGAAACG [C5U G68A] as the variant, how does the yeast fitness read?
**A.** 0.969

**Q.** For GUUCUGUUGGCGUAAUGGUAACGCGUCUCCCUCCUAAGGAGAAGACUGCGGGUUCGAGUCCCGUACGCAACG [C5U G68C], which yeast fitness is on record?
**A.** 0.842

**Q.** Which yeast fitness does the source give for GUUCUGUUGGCGUAAUGGUAACGCGUCUCCCUCCUAAGGAGAAGACUGCGGGUUCGAGUCCCGUACGUAACG [C5U G68U] here?
**A.** 0.88

**Q.** With GUUCUGAUGGCGUAAUGGUAACGCGUCUCCCUCCUAAGGAGAAGACUGCGGGUUCGAGUCCCGUACGGAACG [C5U U7A] as the variant, how does the yeast fitness read?
**A.** 0.772

**Q.** For GUUCUGAUGGCGUAAUGGUCACGCGUCUCCCUCCUAAGGAGAAGACUGCGGGUUCGAGUCCCGUACGCAACG [C5U U7A A20C G68C], which yeast fitness is on record?
**A.** ≤ 0.5

**Q.** For GUUCUGAUGGCGUAAUGGUAACGCGUCUCCCUCCUUAGGAGAAGACUGCGGGUUCGAGUCCCGUACGGAACG [C5U U7A A36U], which yeast fitness is on record?
**A.** ≤ 0.5

**Q.** For GUUCUGAUGGCGUAAUGGUAACGCGUCUCACUCCUAAGGAGAAGACUGCGGGUUCCAGUCCCGUAGGGAACG [C5U U7A C30A G56C C66G], which yeast fitness is on record?
**A.** ≤ 0.5

**Q.** For GUUCUGAUGGCGUAAUGGUAACGCGUCUCCCUACUAAGGAGAAGCCUGCGGGUUCGAGUCCCGUACGGAACG [C5U U7A C33A A45C], which yeast fitness is on record?
**A.** 0.573

**Q.** Which yeast fitness does the source give for GUUCUGAUGGCGUAAUGGUAACGCGUCUCCCUUCUAAGGAGCAGACUGCGGGUUCGAGUCCCGCACGGAGCG [C5U U7A C33U A42C U64C A70G] here?
**A.** ≤ 0.5
